A selection: hits, their analogues and other compounds. The true share with any hit is near 3.1%.
ADAM10 inh – inhibits human ADAM10; inhibition, % at 7 µM; 370,000 compounds, 0.62% hits; O14672; recombinant ADAM10, EDANS/DABCYL FRET peptide cleavage, 3 h; AID 720582;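 active = inhibition above a per-campaign cutoff equal to the mean of compounds falling between control-based bounds plus 3 SD, cut at about 20% in these data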;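 also: 0% = DMSO wells while the 100% control is not disclosed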
MPTP block – blocks calcium-induced mitochondrial swelling; isolated mouse mitochondria, Ca2+ swelling absorbance, 30 min; inhibition, % at 10 µM; 360,000 compounds, 1.4% hits; AID 602449;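 active = inhibition of 50% or more, scaled per plate between neutral and stimulator controls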;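 also: 0% = DMSO wells given calcium and 100% = 1 mM EGTA wells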
V-ATPase pHluor – yeast V-ATPase proton transport regulation by pHLuorin. S. cerevisiae, pHLuorin cytosolic pH fluorescence. response, % at 10 µM. 350,000 compounds, 0.37% hits. AID 504577; in the data active = response mostly above about 7.3%, no sharp cut-off; inactive = mostly below about 5.4%; also: actives read high
aDG glyco up – increases alpha dystroglycan glycosylation. Pro5-aDG cells, alpha-DG glycosylation AlphaScreen (IIH6); 0% Pro5, 100% B10-LARGE cell signal. AID 624168. activation, % at 10 µM. 360,000 compounds, 0.22% hits;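 active = activation of at least 8% versus controls, or a plate z-score of at least 8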;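 also: Pro5 are CHO cells carrying HIG-tagged alpha-DG that lacks glycosylation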
ADAM17 inh – inhibitors of human ADAM17; recombinant ADAM17, EDANS/DABCYL FRET peptide cleavage; inhibition, % at 6.95 µM; 370,000 compounds, 0.83% hits; AID 720648;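 active = inhibition above the mean of compounds lying between control limits plus 3 SD, set per campaign, cut at about 8.5% in these data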;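 also: 0% = DMSO-only wells as the low control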
Target sequence (P78536 215-824 limits assumed): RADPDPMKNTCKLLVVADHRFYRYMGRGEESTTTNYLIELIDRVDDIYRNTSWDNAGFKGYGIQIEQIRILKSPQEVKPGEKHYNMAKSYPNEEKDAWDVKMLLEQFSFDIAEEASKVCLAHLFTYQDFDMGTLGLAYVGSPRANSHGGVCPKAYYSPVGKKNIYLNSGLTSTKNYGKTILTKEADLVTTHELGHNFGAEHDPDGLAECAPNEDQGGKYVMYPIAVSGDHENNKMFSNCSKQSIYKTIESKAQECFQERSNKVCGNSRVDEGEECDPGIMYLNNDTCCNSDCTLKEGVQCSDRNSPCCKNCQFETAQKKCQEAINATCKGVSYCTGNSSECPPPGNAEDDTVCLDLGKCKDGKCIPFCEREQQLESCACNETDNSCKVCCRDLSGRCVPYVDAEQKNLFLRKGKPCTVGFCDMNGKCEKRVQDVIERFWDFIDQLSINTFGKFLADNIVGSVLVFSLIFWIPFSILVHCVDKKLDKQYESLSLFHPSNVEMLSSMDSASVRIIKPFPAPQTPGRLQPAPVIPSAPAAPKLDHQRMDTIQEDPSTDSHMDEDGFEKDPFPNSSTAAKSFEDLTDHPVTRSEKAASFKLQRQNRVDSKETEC
Hep lipid drop – hepatic lipid droplet formation modulation; AML12 mouse hepatocytes, oleate lipid droplets, BODIPY imaging; inhibition, % at 6.5 µM; 240,000 compounds, 0.4% hits; AID 1656;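 active = lipid droplet intensity inhibited by at least 50%, with more than 500 cells counted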
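Test system: AML12 hepatocytes (mouse); reagent: oleate loading, 100 µM; dosing: one dose, 6.5 µM compound; incubation: overnight exposure; signal: fluorescence imaging, 20x objective, two fields per well; read-out basis: % inhibition of corrected integrated BODIPY droplet signal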
* = called active by the depositor; i = inactive; . = no result shown.

SMILES | ADAM10 inh | MPTP block | V-ATPase pHluor | aDG glyco up | ADAM17 inh | Hep lipid drop
O=C1c2ccc3c4c(ccc(c24)C(=O)N1c1cccc(O)c1)C(=O)N(c1cccc(O)c1)C3=O | 2 | 6 | -2 | 4.0* | -1 | -14
CCOC(=O)CCC(=O)c1c(C)oc2ccc(OC)cc12 | 0 | 0 | 1 | 0 | 9.9* | 0
S=C(Nc1ccc(Nc2ccccc2)cc1)Nc1ccccn1 | 11 | 13 | -1 | 9.4* | 8 | 15
c1ccc(-c2csc(Nc3ccccn3)n2)cc1 | 4 | 2 | 1 | 0 | 1 | 0
CC1(C)NC(=O)N(CCCCOc2cccc(C(F)(F)F)c2)C1=O | 6 | 0 | 15* | 1 | -5 | .
CC(=O)N(C)C1=C(N2CCOCC2)C(=O)c2ccccc2C1=O | . | 4 | 1 | 5.5* | . | .
C#CCOCCOCCOCCNc1nc(N2CCN(C(=O)CCCCCCCCCCNC(=O)Cn3cc(CCCCCN)nn3)CC2)nc(N2CCN(C(=O)CCCCCCCCCCNC(=O)Cn3cc(C[C@@H](C)O)nn3)CC2)n1 | . | -6 | 8.6* | 0 | . | .
O=C(c1ccco1)c1cn(CC(=O)N2CCCCCC2)c2ccccc12 | -2 | 0 | -1 | 0 | -1 | -14
CN(C)Cc1cn(-c2cccc(-c3noc4c3C(=O)N(CC(=O)N3CCOCC3)CC4)c2)nn1 | -2 | . | . | . | -3 | .
COC(=O)[C@H](C(C)C)N(Cc1cn(Cc2ccccc2)nn1)S(=O)(=O)c1ccc(F)cc1Br | 12 | . | . | . | 5 | .
CCC(C)N(C(=O)c1ccc(CNC(=O)c2cccc(Br)c2)cc1)C(C)CC (stereo unspecified) | 6 | . | . | . | 1 | .
Cc1ccc(OCC(=O)Nc2sc3c(c2C#N)CC(C)(C)NC3(C)C)cc1 | 10 | 2 | 13* | 0 | 1 | 16
O=C1CCCc2nc3c(cc21)C(O)Oc1ccccc1-3 (stereo unspecified) | i | 0 | 16* | 0 | -193 | 1
O=C(c1cccc(S(=O)(=O)N2CCOCC2)c1)N1CCN(c2ccc(F)cc2)CC1 | 3 | 2 | 18* | 0 | 3 | .
CCOC(=O)[C@@H]1[C@H]2COc3ccc(Br)cc3[C@H]2N2C(=O)N(c3ccc(C(F)(F)F)cc3)C(=O)[C@]12C | 24* | 1 | -2 | 0 | 5 | .
O=S1(=O)c2c(cccc2N2CCC[C@H]2CO)O[C@H]2CCN1C2 | 0 | . | . | . | -2 | .
CN1Cc2sc(NC(=S)NC(=O)c3ccccc3)c(C#N)c2CC1(C)C | -97 | . | 29* | . | -39 | 7
CCn1c(SCC(=O)N2CCCc3ccccc32)nc2c(c1=O)SC(C)C2 (stereo unspecified) | -10 | 0 | 16* | 0 | -1 | -28
O=C(/C=C/c1ccc([N+](=O)[O-])cc1)NCc1ccccn1 | 11 | -1 | 1 | 0 | 1 | 9
O=C(COc1ccc(C(F)(F)F)cc1[N+](=O)[O-])Nc1cccc(C(F)(F)F)c1 | 4 | 9 | 6 | 0 | -5 | 14
O=C(CSc1nc2ccccc2nc1N1CCCCC1)N1CCN(S(=O)(=O)c2ccccc2)CC1 | -20 | . | . | . | -4 | .
COc1ccc(NC(=O)CN2CCN(c3nc(-c4cccc(OC)c4)cs3)CC2)cc1 | 20* | 0 | 1 | 0 | 9 | -4
Fc1ccc(N2CCN(C3=Nc4ccccc4Sc4ccccc43)CC2)cc1 | -8 | . | . | . | 4 | .
COc1ccc(CNC(=O)CCCCCn2c(SCC#N)nc3cc4c(cc3c2=O)OCO4)cc1 | -2 | 7 | 2 | 0 | 0 | 56*
COC(=O)[C@@H](Cc1ccccc1)NC(=O)NCCc1c[nH]c2ccccc12 | 0 | 0 | 1 | 0 | -1 | -6
CCOC(=O)Cn1cc(CN2C(C(=O)OC)CN(Cc3ccc(OC)cc3)CCS2(=O)=O)nn1 (stereo unspecified) | -5 | . | . | . | -4 | .
COc1cccc(/C=N/Nc2ccc([N+](=O)[O-])cc2)c1O | 3 | 2 | -1 | 0 | 2 | 6
CC(C)(C)OC(=O)NCCCCCNC(=O)c1nc[nH]c1C(=O)NCc1ccc(CNC(=O)OC(C)(C)C)cc1 | 23* | 3 | 2 | 0 | 12* | .

Source: PubChem BioAssay (several laboratories)
